Experimental findings from ChEMBL document CHEMBL4251758, “Small Molecule Inhibition of MicroRNA miR-21 Rescues Chemosensitivity of Renal-Cell Carcinoma to Topotecan” (J Med Chem, 2018) are described below.

Active and inactive are the calls of the source. The rule behind the calls is not given here.

Data set [1] can be described thus: Inhibition of miR-122 RNA (unknown origin) transfected in human Huh7-psiCHECK-miR122 cells at 10 uM incubated for 48 hrs by Bright-Glo luciferase reporter gene assay. Background: Reporter assays use an easily measured gene product as a stand-in for the process of interest.
Data set [2] concerns HeLa. The data set can be described thus: Effect on mature miR-21 expression levels in human HeLa cells at 10 uM after 48 hrs by qRT-PCR analysis. It counts as functional, cell-based. Put shortly:
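HeLa cells, 150,000 per well, grown overnight and exposed to 10 μM compound or DMSO (1% final) for 48 h at 37 °C. RNA was isolated and 100 ng reverse-transcribed with miR-21 or RNU19 TaqMan RT primers. TaqMan qPCR run for 40 cycles. Triplicate Ct values converted to levels relative to DMSO by the 2−ΔΔCt method.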
(In general: Quantitative PCR measures a nucleic acid by following its amplification.)

The test system of data set [3] is HeLa. Nature of the data set: Effect on primary miR-21 expression levels in human HeLa cells at 10 uM after 48 hrs by qRT-PCR analysis. The format is functional, cell-based. The procedure, abridged: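 HeLa cells were treated with 10 μM compound or DMSO (1% final) for 48 h, then RNA was isolated. 50 ng RNA was reverse-transcribed with iScript. TaqMan qPCR used pri-miR-21 and GAPDH primers. Triplicate Ct values were normalized to GAPDH and to DMSO controls by the 2−ΔΔCt method.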

Data set [4] in a line: Stabilization of pre-miR-21 RNA (unknown origin) assessed as increase in melting temperature at 10 uM by UV-spectrophotometric analysis. The procedure, abridged:
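Melting-curve analysis of precursor miR-21 RNA run with test compound, with DMSO as the reference condition and tobramycin (10 μM) as a positive control for RNA binding and stabilisation. Read-out is the shift in melting temperature of pre-miR-21 relative to the DMSO sample.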

In data set [5] the test system is U-87 MG. Nature of the data set: Cytotoxicity against human U87 cells after 72 hrs by XTT assay. It counts as functional, cell-based, U-87MG ATCC. The procedure, abridged: (§1)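 Cells seeded at 500 per well, incubated overnight, then exposed to increasing compound concentrations (0.1% DMSO final, DMSO control) in triplicate for 72 h. Activated XTT added; absorbance read at 450 nm with 630 nm background at start and after 4 h at 37 °C, 5% CO2. Change normalized to DMSO as % viability; IC50 from variable-slope sigmoidal fit; three independent measurements.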

The subject of data set [6] is HCT-116. Nature of the data set: Cytotoxicity against human HCT116 cells after 72 hrs by XTT assay. It counts as functional, cell-based. The conditions noted are these: HCT-116, 72 h. Put shortly:
as §1

The subject of data set [7] is microRNA 21. The data set can be described thus: Inhibition of miR-21 RNA in human A498 cells assessed as potentiation of topotecan-induced cytotoxicity by measuring reduction in topotecan IC50 at 10 uM after 72 hrs by XTT assay relative to topotecan alone. It counts as cell-based. Put shortly:
(§2)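 The chemotherapeutic agent (topotecan) was titrated while the miR-21 inhibitor was held at a fixed concentration, 0.1% DMSO final, in triplicate. Cells were seeded at 500 per well and treated after overnight attachment. After 72 h, XTT was read at 450 nm (630 nm background) at start and after 4 h. Signal normalized to DMSO; IC50 from variable-slope sigmoidal fit.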

Data set [8] concerns A498. Nature of the data set: Inhibition of colony formation of human A498 cells up to 10 uM after 2 weeks by crystal violet staining-based microscopic analysis. It counts as functional, cell-based. The procedure, abridged:
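A498 cells, 10,000 per well, seeded in 0.45% low-melt agarose in DMEM over a 0.7% agarose base layer, containing increasing compound concentrations or DMSO (0.1% final), in triplicate. For combinations, the inhibitor was held at 10 μM. After 2 weeks, colonies were stained with 0.1% crystal violet and imaged by z-stack microscopy. Colony counts were normalized to DMSO; IC50 from sigmoidal fit.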

The subject of data set [9] is microRNA 21. Nature of the data set: Inhibition of miR-21 RNA in human A498 cells assessed as increase in PDCD4 expression at 10 uM after 48 hrs by Western blot analysis relative to control. It counts as cell-based. The procedure, abridged:
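A498 cells, 250,000 per well, treated with 10 μM compound or DMSO (0.1%) for 48 h and lysed in RIPA buffer. Lysates were run on 10% SDS-PAGE, transferred to PVDF, and probed with rabbit anti-PTEN, anti-PDCD4 and anti-GAPDH, then HRP secondary. Chemiluminescence densitometry was normalized to GAPDH, then to DMSO.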
(In general: In western blotting, separated proteins are transferred to a membrane and probed.)

In data set [10] the test system is NIH3T3. The data set can be described thus: Potentiation of topotecan-induced cytotoxicity in mouse NIH/3T3 cells at 1 to 10 uM after 72 hrs by XTT assay. It counts as cell-based. The conditions noted are these: nih3t3, 72 h. The procedure, abridged:
as §2

Usually IC50 stands for the midpoint of a concentration-inhibition curve. Read a low IC50 as higher potency. On to `C#CCOc1ccc(-c2noc(-c3nnn(-c4cccc(/C(C)=N/O)c4)c3N)n2)cc1`, for which the inhibition entry in [1] and in data set [8] was “inactive” in each case. The outcome in [2], in data set [3] and in [4] was inactive. For the same molecule, the IC50 in data set [5] worked out at 3.3 µM; in data set [6], 5.9 µM. Also, the fold change (FC) in [7] worked out at 11; in data set [9] it was 9.5. For the same molecule, the Activity entry in data set [10] is “Non-Toxic”.
